Active and inactive are the calls of the source. Unless noted, the rule behind the calls is not given here.
What was measured:
[1] = test system: 3T3-L1; experiment: Effect on total eIF4E protein level in mouse 3T3L1 cells at 3 uM after 2 hrs by Western blot analysis; type: ADME, cell-based; details: 3t3-l1, 2 h
In short: (§1)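 Mouse 3T3-L1 pre-adipocytes (DMEM high glucose, 10% heat-inactivated FBS, 37 °C, 5% CO₂) treated 2 h with compounds at 3 μM or lower concentrations down to 0.1 μM final; DMSO vehicle 0.03-0.05% final. RIPA lysates cleared, equal protein resolved by SDS-PAGE, immunoblotted for P-eIF4E and total eIF4E, fluorescent secondary detection.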

[2] = species on record: Mus musculus; experiment: Inhibition of MNK in mouse 3T3L1 cells assessed as reduction of eIF4E phosphorylation at 3 uM after 2 hrs by Western blot analysis; type: cell-based; in short: as §1
[3] = target: MAP kinase-interacting serine/threonine-protein kinase 1 (Mus musculus) (UniProt O08605); experiment: Inhibition of MNK1 in C57BL/6J mouse embryonic fibroblasts assessed as decrease in eIF4E phosphorylation at 5 uM after 2 hrs by Western blot analysis
Chain of MAP kinase-interacting serine/threonine-protein kinase 1 (Mus musculus) (O08605 whole entry, the tested form may be a part): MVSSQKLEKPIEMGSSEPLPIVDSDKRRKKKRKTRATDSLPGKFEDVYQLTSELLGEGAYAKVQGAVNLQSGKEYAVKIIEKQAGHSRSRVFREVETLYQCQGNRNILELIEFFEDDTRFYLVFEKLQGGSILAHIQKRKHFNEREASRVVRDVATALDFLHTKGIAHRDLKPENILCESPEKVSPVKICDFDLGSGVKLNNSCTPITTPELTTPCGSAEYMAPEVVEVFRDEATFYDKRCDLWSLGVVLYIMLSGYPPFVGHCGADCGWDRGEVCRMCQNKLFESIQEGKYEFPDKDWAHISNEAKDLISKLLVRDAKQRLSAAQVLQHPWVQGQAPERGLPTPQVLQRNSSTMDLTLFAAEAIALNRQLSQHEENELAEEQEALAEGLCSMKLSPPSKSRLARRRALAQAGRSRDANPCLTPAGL
In short: (§2)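 MEFs from E13.5 C57BL/6J embryos, wild-type, MNK1-KO or MNK2-KO (DMEM, 10% FBS), treated 2 h with inhibitor at indicated concentrations, including a lower-concentration series in MNK1-KO cells; CGP57380 at 50 μM as reference. Lysates analysed by SDS-PAGE/western blot for P-eIF4E; quantified from three independent experiments, SEM.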

[4] = target: MAP kinase-interacting serine/threonine-protein kinase 2 (Mus musculus) (UniProt Q8CDB0); experiment: Inhibition of MNK2 in C57BL/6J mouse embryonic fibroblasts assessed as decrease in eIF4E phosphorylation at 5 uM after 2 hrs by Western blot analysis; in short: as §2
Chain of MAP kinase-interacting serine/threonine-protein kinase 2 (Mus musculus) (Q8CDB0 whole entry): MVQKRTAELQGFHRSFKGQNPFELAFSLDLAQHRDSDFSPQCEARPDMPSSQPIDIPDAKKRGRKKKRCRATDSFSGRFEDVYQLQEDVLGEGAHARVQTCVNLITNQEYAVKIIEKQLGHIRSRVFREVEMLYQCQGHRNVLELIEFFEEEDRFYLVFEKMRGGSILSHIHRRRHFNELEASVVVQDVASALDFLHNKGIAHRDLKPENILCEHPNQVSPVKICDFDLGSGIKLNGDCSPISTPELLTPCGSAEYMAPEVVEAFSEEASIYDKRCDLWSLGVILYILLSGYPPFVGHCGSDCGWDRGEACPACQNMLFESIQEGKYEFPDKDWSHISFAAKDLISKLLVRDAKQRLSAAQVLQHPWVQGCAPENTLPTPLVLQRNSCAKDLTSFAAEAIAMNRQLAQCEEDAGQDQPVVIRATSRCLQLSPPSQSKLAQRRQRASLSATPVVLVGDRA

[5] = target: MAP kinase-interacting serine/threonine-protein kinase 2 (Mus musculus) (UniProt Q8CDB0); experiment: Inhibition of MNK2 in MNK1-knockout C57BL/6J mouse embryonic fibroblasts assessed as decrease in eIF4E phosphorylation at 0.5 uM after 2 hrs by Western blot analysis; in short: as §2
[6] = target: MAP kinase-interacting serine/threonine-protein kinase 1 (Mus musculus) (UniProt O08605); experiment: Inhibition of MNK1 in C57BL/6J mouse embryonic fibroblasts assessed as decrease in eIF4E phosphorylation at 0.1 to 0.3 uM after 2 hrs by Western blot analysis relative to control; in short: as §2
[7] = target: MAP kinase-interacting serine/threonine-protein kinase 1 (Homo sapiens) (UniProt Q9BUB5); experiment: Inhibition of GST-fused MNK1a (unknown origin) expressed in HEK293 cells using eIF4E as substrate after 30 mins by Western blot analysis; type: cell-based
Chain of MAP kinase-interacting serine/threonine-protein kinase 1 (Homo sapiens) (Q9BUB5 whole entry, looked up, the tested form may be a part): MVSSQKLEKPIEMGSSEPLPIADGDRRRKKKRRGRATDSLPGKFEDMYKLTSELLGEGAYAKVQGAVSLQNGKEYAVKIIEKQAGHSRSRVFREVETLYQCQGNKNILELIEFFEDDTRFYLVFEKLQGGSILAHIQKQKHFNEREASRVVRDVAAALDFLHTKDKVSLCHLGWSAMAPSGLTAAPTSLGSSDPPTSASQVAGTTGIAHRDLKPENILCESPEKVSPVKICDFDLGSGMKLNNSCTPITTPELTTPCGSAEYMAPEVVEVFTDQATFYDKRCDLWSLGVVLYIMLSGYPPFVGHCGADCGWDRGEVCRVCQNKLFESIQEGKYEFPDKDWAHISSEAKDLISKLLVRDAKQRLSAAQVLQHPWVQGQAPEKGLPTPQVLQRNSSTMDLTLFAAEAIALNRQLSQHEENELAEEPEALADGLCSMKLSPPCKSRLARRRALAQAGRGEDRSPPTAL
In short: (§3)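 GST-MNK1a or GST-MNK2a expressed in transfected HEK293 cells, purified by glutathione pull-down. Incubated in 25 mM Tris-HCl pH 7.5, 50 mM KCl, 2 mM MgCl₂ with 20 µM ATP and 65 ng E. coli-expressed eIF4E, 30 °C, 30 min, ± inhibitor. Stopped with sample buffer; immunoblotted for P-eIF4E Ser209, eIF4E and GST. Conditions pre-set within linear range.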

[8] = target: T1, MAP kinase-interacting serine/threonine-protein kinase 1/2 (Homo sapiens) (UniProt Q9HBH9+Q9BUB5); experiment: Inhibition of MNK in human MDA-MB-231 cells assessed as decrease in eIF4E phosphorylation at 1 uM after 2 hrs by Western blot analysis; type: cell-based
In short: (§4)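 MDA-MB-231 cells treated with inhibitor at indicated concentrations for 2 h, or at 3 μM for times up to 72 h (DMSO vehicle <0.05%). Cells lysed in RIPA buffer; supernatants analysed by SDS-PAGE and western blot for P-eIF4E and total eIF4E. CGP57380 at 30 μM as reference.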

[9] = species on record: Mus musculus; experiment: Inhibition of mTORC1 in mouse 3T3L1 cells assessed as reduction in 4EBP1 at Ser65 residue phosphorylation at 0.1 to 5 uM after 2 hrs by Western blot analysis; type: cell-based
In short: (§5)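 3T3-L1 cells treated 2 h with inhibitor at indicated concentrations (DMSO <0.05% v/v). RIPA lysates, equal protein by Bradford, SDS-PAGE and western blot with phospho-specific antibodies (ERK, RSK, PKB Ser473, 4E-BP1, rpS6); fluorescent secondary imaging. Quantified from three independent experiments, SEM error bars.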

[10] = test system: MDA-MB-231; experiment: Antimigratory activity against human MDA-MB-231 cells after 24 hrs by DAPI staining-based Transwell assay; type: functional, cell-based
In short: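 MDA-MB-231 cells pre-treated with inhibitor 60 min, then 3 x 10⁵ cells seeded into 8 μm-pore Transwell inserts pre-coated with 10 μg/ml collagen (collagen as attractant). After 24 h, migrated cells in bottom well stained with DAPI, imaged at ×10 and counted. Triplicate assays, mean ± SEM.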

[11] = species on record: Mus musculus; experiment: Inhibition of ERK signalling in mouse 3T3L1 cells assessed as reduction in RSK phosphorylation at […] residue at 0.1 to 5 uM after 2 hrs by Western blot analysis; type: cell-based; in short: as §5
[12] = species on record: Mus musculus; experiment: Inhibition of mTORC2 in mouse 3T3L1 cells assessed as reduction in PKB phosphorylation at Ser473 residue at 0.1 to 5 uM after 2 hrs by Western blot analysis; type: cell-based; in short: as §5
[13] = target: MAP kinase-interacting serine/threonine-protein kinase 2 (Homo sapiens) (UniProt Q9HBH9); experiment: Inhibition of GST-fused MNK2a (unknown origin) expressed in HEK293 cells using eIF4E as substrate after 30 mins by Western blot analysis; type: cell-based; in short: as §3
Chain of MAP kinase-interacting serine/threonine-protein kinase 2 (Homo sapiens) (Q9HBH9 whole entry, looked up, the tested form may be a part): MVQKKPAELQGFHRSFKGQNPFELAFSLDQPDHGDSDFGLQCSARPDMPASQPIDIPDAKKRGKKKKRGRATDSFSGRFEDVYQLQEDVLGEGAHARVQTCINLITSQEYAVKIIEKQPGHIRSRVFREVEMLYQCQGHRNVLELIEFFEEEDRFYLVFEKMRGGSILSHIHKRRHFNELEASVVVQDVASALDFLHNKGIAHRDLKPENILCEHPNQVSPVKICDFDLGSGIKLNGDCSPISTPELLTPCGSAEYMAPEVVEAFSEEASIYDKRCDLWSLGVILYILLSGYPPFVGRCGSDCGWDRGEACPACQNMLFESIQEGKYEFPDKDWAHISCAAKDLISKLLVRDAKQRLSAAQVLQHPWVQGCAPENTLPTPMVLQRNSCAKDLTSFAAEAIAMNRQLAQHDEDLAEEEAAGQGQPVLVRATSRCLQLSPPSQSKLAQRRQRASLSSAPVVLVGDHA

[14] = target: MAP kinase-interacting serine/threonine-protein kinase 2 (Mus musculus) (UniProt Q8CDB0); experiment: Inhibition of MNK2 in MNK1-knockout C57BL/6J mouse embryonic fibroblasts assessed as decrease in eIF4E phosphorylation at 0.003 to 0.03 uM after 2 hrs by Western blot analysis; in short: as §2
[15] = species on record: Mus musculus; experiment: Inhibition of MNK in mouse 3T3L1 cells assessed as reduction of eIF4E phosphorylation at 0.1 uM after 2 hrs by Western blot analysis; type: cell-based; in short: as §1
[16] = target: T1, MAP kinase-interacting serine/threonine-protein kinase 1/2 (Homo sapiens); experiment: Inhibition of MNK in human MDA-MB-231 cells assessed as decrease in eIF4E phosphorylation at 3 uM up to 72 hrs by Western blot analysis; type: cell-based; in short: as §4
[17] = target: MAP kinase-interacting serine/threonine-protein kinase 1 (Mus musculus) (UniProt O08605); experiment: Inhibition of MNK1 in MNK2-knockout C57BL/6J mouse embryonic fibroblasts assessed as decrease in eIF4E phosphorylation at 0.3 to 5 uM after 2 hrs by Western blot analysis; in short: as §2
[18] = species on record: Mus musculus; experiment: Inhibition of mTORC1 in mouse 3T3L1 cells assessed as reduction in rpS6 phosphorylation at Ser240/244 residues at 0.1 to 5 uM after 2 hrs by Western blot analysis; type: cell-based; in short: as §5
[19] = target: Mitogen-activated protein kinase 1 and 3 (ERK2 and ERK1) (Mus musculus) (UniProt P63085+Q63844); experiment: Inhibition of ERK1/2 phosphorylation at Thr202/Tyr204 residues in mouse 3T3L1 cells at 0.1 to 5 uM after 2 hrs by Western blot analysis; type: cell-based; in short: as §5
Chain of Mitogen-activated protein kinase 1 and 3 (ERK2 and ERK1) (Mus musculus) (P63085 whole entry, looked up): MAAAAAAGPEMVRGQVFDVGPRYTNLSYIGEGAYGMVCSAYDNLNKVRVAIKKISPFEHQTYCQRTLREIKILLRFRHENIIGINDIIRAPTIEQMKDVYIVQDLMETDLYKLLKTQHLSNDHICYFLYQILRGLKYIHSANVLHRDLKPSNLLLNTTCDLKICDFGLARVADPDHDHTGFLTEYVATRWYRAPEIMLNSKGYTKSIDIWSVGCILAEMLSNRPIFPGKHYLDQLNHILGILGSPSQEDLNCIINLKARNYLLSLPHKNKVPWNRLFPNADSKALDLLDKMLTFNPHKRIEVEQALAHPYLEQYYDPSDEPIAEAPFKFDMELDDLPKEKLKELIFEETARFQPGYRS
Chain of Mitogen-activated protein kinase 1 and 3 (ERK2 and ERK1) (Mus musculus) (Q63844 whole entry, looked up): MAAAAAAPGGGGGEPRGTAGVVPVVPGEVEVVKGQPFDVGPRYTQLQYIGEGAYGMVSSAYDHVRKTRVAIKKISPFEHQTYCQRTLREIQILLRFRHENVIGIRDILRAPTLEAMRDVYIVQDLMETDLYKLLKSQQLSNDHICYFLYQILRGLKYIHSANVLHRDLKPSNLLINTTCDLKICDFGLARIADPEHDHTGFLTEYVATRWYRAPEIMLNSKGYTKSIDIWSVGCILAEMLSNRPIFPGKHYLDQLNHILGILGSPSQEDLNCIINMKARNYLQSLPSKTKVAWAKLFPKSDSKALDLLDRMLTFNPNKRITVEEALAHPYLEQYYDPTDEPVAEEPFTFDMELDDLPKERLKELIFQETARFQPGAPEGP

SMILES | Activity [1] | MNK inhibition (active/not active) [2] | further results
COc1cc(F)ccc1Nc1ncnc2sc(C(=O)N3CCOCC3)c(C)c12 | Non-Toxic | Active | 
Cc1c(C(=O)OCCO)sc2ncnc(Nc3ccc(F)cc3OC(C)C)c12 |  | Active | 
COc1cc(F)ccc1Nc1ncnc2sc(C(=O)NCCCN(C)C)c(C)c12 |  | inactive | 
COc1cc(F)ccc1Nc1ncnc2sc(C(=O)NCCc3ccncc3)c(C)c12 | Non-Toxic | Active | 
Cc1c(C(=O)N2CCCCC2)sc2ncnc(Nc3ccc(F)cc3OC(C)C)c12 | Non-Toxic | Active | 
Cc1c(C(=O)N2CCCC2)sc2ncnc(Nc3ccc(F)cc3OC(C)C)c12 | Non-Toxic | Active | 
Cc1c(C(=O)NCCCN(C)C)sc2ncnc(Nc3ccc(F)cc3OC(C)CF)c12 (configuration not stated) | Non-Toxic | Active | inhibition [3]: 100%; inhibition [4]: 100%; inhibition [5]: Active; inhibition [6]: 50%; inhibition [7]: Active; inhibition [8]: 100%; inhibition [9]: inactive; inhibition [10]: Active; inhibition [11]: inactive; inhibition [12]: inactive; inhibition [13]: Active; inhibition [14]: Active; inhibition of eIF4E phosphorylation (active/not active) [15]: Active; inhibition [16]: Active; inhibition [17]: Active; inhibition [18]: inactive; inhibition [19]: inactive
COc1cc(F)ccc1Nc1ncnc2sc(C(=O)NCCc3c[nH]cn3)c(C)c12 | Non-Toxic | Active | 
Cc1c(C(=O)OCCCO)sc2ncnc(Nc3ccc(F)cc3OC(C)C)c12 | Non-Toxic | Active | 
COc1cc(F)ccc1Nc1ncnc2sc(C(=O)N3CCN(C)CC3)c(C)c12 | Non-Toxic | Active | 
COc1cc(F)ccc1Nc1ncnc2sc(C(=O)N3CCCCC3)c(C)c12 | Non-Toxic | Active | 
COc1cc(F)ccc1Nc1ncnc2sc(C(=O)NC3CCCCC3)c(C)c12 | Non-Toxic | Active | 
COc1cc(F)ccc1Nc1ncnc2sc(C(=O)NCCCN3CCCC3)c(C)c12 | Non-Toxic | Active | 
COc1cc(F)ccc1Nc1ncnc2sc(C(=O)NCC(C)(C)CN(C)C)c(C)c12 | Non-Toxic |  | 
Cc1c(C(=O)NCCCN(C)C)sc2ncnc(Nc3ccc(F)cc3OC(C)C)c12 |  | Active | 
Cc1c(C(=O)N2CCN(C)CC2)sc2ncnc(Nc3ccc(F)cc3OC(C)C)c12 | Non-Toxic | Active | 
Cc1c(C(=O)NCCc2c[nH]cn2)sc2ncnc(Nc3ccc(F)cc3OC(C)C)c12 | Non-Toxic | Active | inhibition of eIF4E phosphorylation (active/not active) [15]: inactive
Cc1c(C(=O)OCCc2ccccc2)sc2ncnc(Nc3ccc(F)cc3OC(C)C)c12 | Non-Toxic | Active | 
Cc1c(C(=O)NCC(C)(C)CN(C)C)sc2ncnc(Nc3ccc(F)cc3OC(C)C)c12 | Non-Toxic | Active | inhibition of eIF4E phosphorylation (active/not active) [15]: inactive
Cc1c(C(=O)NC2CCCCC2)sc2ncnc(Nc3ccc(F)cc3OC(C)C)c12 | Non-Toxic | Active | 
Cc1c(C(=O)NCCCN2CCOCC2)sc2ncnc(Nc3ccc(F)cc3OC(C)C)c12 | Non-Toxic | Active | inhibition of eIF4E phosphorylation (active/not active) [15]: inactive
COc1cc(F)ccc1Nc1ncnc2sc(C(=O)NCCCN3CCOCC3)c(C)c12 | Non-Toxic | Active | 
COc1cc(F)ccc1Nc1ncnc2sc(C(=O)NCCCO)c(C)c12 | Non-Toxic | Active | 
Cc1c(C(=O)NCCCO)sc2ncnc(Nc3ccc(F)cc3OC(C)C)c12 |  | Active | 
COC(=O)c1sc2ncnc(Nc3ccc(F)cc3OC(C)C)c2c1C |  | inactive | 
COc1cc(F)ccc1Nc1ncnc2sc(C(=O)OCCO)c(C)c12 | Non-Toxic |  | 
Cc1c(C(=O)NCCc2ccncc2)sc2ncnc(Nc3ccc(F)cc3OC(C)C)c12 | Non-Toxic | Active | inhibition of eIF4E phosphorylation (active/not active) [15]: inactive
Cc1c(C(=O)N2CCOCC2)sc2ncnc(Nc3ccc(F)cc3OC(C)C)c12 | Non-Toxic | Active | 
COc1cc(F)ccc1Nc1ncnc2sc(C(=O)N3CCCC3)c(C)c12 | Non-Toxic | Active | 
